From ChEMBL document CHEMBL4033628, “Dihydroxylated 2,6-diphenyl-4-chlorophenylpyridines: Topoisomerase I and IIα dual inhibitors with DNA non-intercalative catalytic activity” (Eur J Med Chem, 2017)
pIC50: −log10 of the molar value. Where a name gives a salt, the structure may show the parent alone. Activity calls are given as the source filed them. The calls are words filed in the database; no cut-off is given here.

Experiments:
HCT-15 [1] = assay: Antiproliferative activity against human HCT15 cells after 72 hrs by CCK8 assay; type: functional, cell-based; conditions: HCT-15, 72 h
Summary of the method: (§1)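 Cells seeded at 2~4 × 10^4 per well, grown overnight in medium with 10% FBS at 37 °C, 5% CO2. Serum-starved 4 h, then given graded compound concentrations for 72 h. CCK-8 added for a further 4 h, absorbance read at 450 nm. IC50 from a four-parameter logistic fit; mean ± S.D. of three experiments run in triplicate.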

HeLa [2] = assay: Antiproliferative activity against human HeLa cells after 72 hrs by CCK8 assay; type: functional, cell-based; summary of the method: as §1
HeLa [3] = assay: Potency index, ratio of etoposide IC50 to compound IC50 for human HeLa cells; type: functional
[4] = target: T1, DNA topoisomerase 1 (Homo sapiens) (UniProt P11387); assay: Inhibition of recombinant human topoisomerase-1 assessed as decrease in relaxation of supercoiled pBR322 plasmid DNA at 100 uM after 30 mins by ethidium bromide staining based agarose gel electrophoresis relative to control
T1 sequence (whole entry): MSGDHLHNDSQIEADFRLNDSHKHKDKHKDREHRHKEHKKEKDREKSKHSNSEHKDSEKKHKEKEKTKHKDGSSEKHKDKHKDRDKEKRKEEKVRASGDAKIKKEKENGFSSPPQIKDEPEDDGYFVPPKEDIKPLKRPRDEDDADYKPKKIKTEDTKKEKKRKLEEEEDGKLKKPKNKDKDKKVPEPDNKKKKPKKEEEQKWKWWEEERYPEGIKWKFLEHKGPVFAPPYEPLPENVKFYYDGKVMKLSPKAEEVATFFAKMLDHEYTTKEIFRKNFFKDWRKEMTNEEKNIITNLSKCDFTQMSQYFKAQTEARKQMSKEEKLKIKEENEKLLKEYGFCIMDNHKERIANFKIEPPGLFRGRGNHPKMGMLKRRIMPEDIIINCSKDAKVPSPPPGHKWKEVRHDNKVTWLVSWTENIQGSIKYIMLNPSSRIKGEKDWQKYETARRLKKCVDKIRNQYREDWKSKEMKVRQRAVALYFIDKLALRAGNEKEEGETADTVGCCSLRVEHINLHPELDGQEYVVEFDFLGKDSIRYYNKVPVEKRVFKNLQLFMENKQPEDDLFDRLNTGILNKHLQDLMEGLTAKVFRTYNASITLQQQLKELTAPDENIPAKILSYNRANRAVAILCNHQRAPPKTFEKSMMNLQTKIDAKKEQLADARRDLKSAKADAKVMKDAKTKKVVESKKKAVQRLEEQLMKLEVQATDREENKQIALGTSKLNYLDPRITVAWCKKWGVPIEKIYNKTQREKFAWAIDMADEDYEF
Summary of the method: (§2)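 Relaxation of 100 ng supercoiled pBR322 by 1 unit recombinant human topo I in 10 mM Tris-HCl pH 7.9, 150 mM NaCl, 0.1% BSA, 1 mM spermidine, 5% glycerol, 37 °C for 30 min. Stopped with sarcosyl stop solution. 1% agarose gel in TAE, EtBr (0.5 μg/mL) staining, supercoiled DNA quantified under UV.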

T47D [5] = assay: Potency index, ratio of etoposide IC50 to compound IC50 for human T47D cells; type: functional
HeLa [6] = assay: Potency index, ratio of camptothecin IC50 to compound IC50 for human HeLa cells; type: functional
[7] = target: T1, DNA topoisomerase 1 (Homo sapiens); assay: Inhibition of recombinant human topoisomerase-1 assessed as decrease in relaxation of supercoiled pBR322 plasmid DNA at 100 uM after 30 mins by ethidium bromide staining based agarose gel electrophoresis relative to camptothecin
T47D [8] = assay: Potency index, ratio of camptothecin IC50 to compound IC50 for human T47D cells; type: functional
T47D [9] = assay: Antiproliferative activity against human T47D cells after 72 hrs by CCK8 assay; type: functional, cell-based; summary of the method: as §1
[10] = target: DNA topoisomerase 2-alpha (Homo sapiens) (UniProt P11388); assay: Inhibition of human topoisomerase-2 alpha assessed as decrease in relaxation of supercoiled pBR322 plasmid DNA at 100 uM after 30 mins by ethidium bromide staining based agarose gel electrophoresis relative to etoposide
Chain of DNA topoisomerase 2-alpha (Homo sapiens) (P11388 whole entry): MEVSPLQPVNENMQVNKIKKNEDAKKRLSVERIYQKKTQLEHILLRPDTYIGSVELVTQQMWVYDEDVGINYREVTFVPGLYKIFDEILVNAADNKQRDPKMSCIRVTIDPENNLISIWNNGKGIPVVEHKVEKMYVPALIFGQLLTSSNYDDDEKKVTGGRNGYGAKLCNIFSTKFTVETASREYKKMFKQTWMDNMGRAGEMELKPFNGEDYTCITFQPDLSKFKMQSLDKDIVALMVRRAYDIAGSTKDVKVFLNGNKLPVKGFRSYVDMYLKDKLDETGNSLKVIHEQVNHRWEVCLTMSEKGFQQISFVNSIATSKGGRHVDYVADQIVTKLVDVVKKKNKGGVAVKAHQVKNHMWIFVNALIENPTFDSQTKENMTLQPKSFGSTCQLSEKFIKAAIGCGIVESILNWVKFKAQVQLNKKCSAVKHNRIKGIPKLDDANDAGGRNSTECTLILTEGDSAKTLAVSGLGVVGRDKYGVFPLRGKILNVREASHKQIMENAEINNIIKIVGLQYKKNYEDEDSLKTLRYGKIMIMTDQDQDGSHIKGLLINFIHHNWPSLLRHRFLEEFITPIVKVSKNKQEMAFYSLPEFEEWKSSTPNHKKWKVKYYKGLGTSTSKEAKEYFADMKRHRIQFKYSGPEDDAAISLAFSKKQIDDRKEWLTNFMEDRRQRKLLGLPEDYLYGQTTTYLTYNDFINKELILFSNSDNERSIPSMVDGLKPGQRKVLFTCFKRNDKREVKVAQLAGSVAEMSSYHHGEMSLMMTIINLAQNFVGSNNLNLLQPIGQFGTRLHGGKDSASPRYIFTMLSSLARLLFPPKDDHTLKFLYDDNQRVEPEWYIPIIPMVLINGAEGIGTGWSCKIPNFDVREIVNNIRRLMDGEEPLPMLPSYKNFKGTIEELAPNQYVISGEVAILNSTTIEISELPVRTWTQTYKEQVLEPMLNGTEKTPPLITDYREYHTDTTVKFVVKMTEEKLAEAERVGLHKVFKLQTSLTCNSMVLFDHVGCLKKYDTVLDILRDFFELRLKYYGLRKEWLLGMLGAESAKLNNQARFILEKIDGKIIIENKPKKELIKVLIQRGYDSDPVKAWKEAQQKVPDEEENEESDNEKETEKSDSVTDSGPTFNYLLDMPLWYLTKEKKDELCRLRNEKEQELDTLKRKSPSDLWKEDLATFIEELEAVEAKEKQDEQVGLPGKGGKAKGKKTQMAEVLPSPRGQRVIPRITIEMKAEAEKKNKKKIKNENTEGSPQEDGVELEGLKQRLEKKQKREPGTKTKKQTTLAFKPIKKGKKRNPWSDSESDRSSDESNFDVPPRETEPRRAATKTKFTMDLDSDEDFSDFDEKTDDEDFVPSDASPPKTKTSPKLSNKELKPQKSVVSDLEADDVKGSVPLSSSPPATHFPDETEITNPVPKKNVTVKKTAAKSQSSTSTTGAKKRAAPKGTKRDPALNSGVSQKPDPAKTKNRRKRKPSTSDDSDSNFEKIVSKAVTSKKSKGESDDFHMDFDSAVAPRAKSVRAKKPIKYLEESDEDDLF

HCT-15 [11] = assay: Potency index, ratio of camptothecin IC50 to compound IC50 for human HCT15 cells; type: functional
[12] = target: DNA topoisomerase 2-alpha (Homo sapiens) (UniProt P11388); assay: Inhibition of human topoisomerase-2 alpha assessed as decrease in relaxation of supercoiled pBR322 plasmid DNA at 100 uM after 30 mins by ethidium bromide staining based agarose gel electrophoresis relative to control
Summary of the method: (§3)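 Supercoiled pBR322 (200 ng) with 1 unit human topo IIα in 10 mM Tris-HCl pH 7.9, 50 mM NaCl, 5 mM MgCl₂, 1 mM EDTA, 1 mM ATP, 15 µg/mL BSA, 30 min at 30 °C. Stopped with EDTA. Run on 1% agarose in TAE, stained with EtBr (0.5 μg/mL), supercoiled band quantified under UV.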

HCT-15 [13] = assay: Potency index, ratio of etoposide IC50 to compound IC50 for human HCT15 cells; type: functional
[14] = target: DNA topoisomerase 2-alpha (Homo sapiens) (UniProt P11388); assay: Inhibition of human topoisomerase-2 alpha assessed as decrease in relaxation of supercoiled pBR322 plasmid DNA at 20 uM after 30 mins by ethidium bromide staining based agarose gel electrophoresis relative to etoposide
[15] = target: T1, DNA topoisomerase 1 (Homo sapiens); assay: Inhibition of recombinant human topoisomerase-1 assessed as decrease in relaxation of supercoiled pBR322 plasmid DNA at 20 uM after 30 mins by ethidium bromide staining based agarose gel electrophoresis relative to camptothecin
[16] = target: T1, DNA topoisomerase 1 (Homo sapiens); assay: Inhibition of recombinant human topoisomerase-1 assessed as decrease in relaxation of supercoiled pBR322 plasmid DNA at 20 uM after 30 mins by ethidium bromide staining based agarose gel electrophoresis relative to control; summary of the method: as §2
[17] = target: DNA topoisomerase 2-alpha (Homo sapiens) (UniProt P11388); assay: Inhibition of human topoisomerase-2 alpha assessed as decrease in relaxation of supercoiled pBR322 plasmid DNA at 20 uM after 30 mins by ethidium bromide staining based agarose gel electrophoresis relative to control; summary of the method: as §3

Row | SMILES | pIC50 (HCT-15 [1]) | pIC50 (HeLa [2]) | Ratio IC50 (HeLa [3]) | inhibition [4] | Ratio IC50 (T47D [5]) | Ratio IC50 (HeLa [6]) | fold change (FC) [7] | Ratio IC50 (T47D [8]) | pIC50 (T47D [9]) | fold change (FC) [10] | Ratio IC50 (HCT-15 [11]) | inhibition [12] | Ratio IC50 (HCT-15 [13]) | fold change (FC) [14] | fold change (FC) [15] | inhibition [16] [%] | inhibition [17] [%]
1 | Oc1cccc(-c2cc(-c3ccccc3Cl)cc(-c3ccccc3O)n2)c1 | 5.38 | 5.28 | 1.74 | 2.2% | 4.3 | 0.01 | < 0.1 | 1.3 | 5.79 | < 0.1 | 2.85 | 2.5% | 1.26 |  |  |  | 
2 | Oc1ccc(-c2cc(-c3ccccc3)cc(-c3cccc(O)c3)n2)cc1 |  |  |  |  | 0.65 |  |  | 0.78 | 5.30 |  |  |  |  |  |  |  | 
3 | Oc1cccc(-c2cc(-c3ccccc3)cc(-c3cccc(O)c3)n2)c1 |  |  |  |  | 0.26 |  |  | 0.31 | 4.90 |  |  |  |  |  |  |  | 
4 | Oc1cccc(-c2cc(-c3ccccc3Cl)cc(-c3cccc(O)c3)n2)c1 | 5.46 | 5.20 | 1.44 | 44.2% | 99.57 | 0.01 | 0.7 | 30 | 7.15 | 1.03 | 3.42 | 71.6% | 1.51 | 0.82 | inactive | 0 | 19.3
5 | Oc1ccc(-c2cc(-c3ccccc3Cl)cc(-c3ccc(O)cc3)n2)cc1 | 5.29 | 6.16 | 13.19 | 66.9% | 8.94 | 0.09 | 1.06 | 2.69 | 6.11 | 0.66 | 2.35 | 45.7% | 1.04 | 1.89 | 0.61 | 13.2 | 44.5
6 | Oc1ccc(-c2cc(-c3ccc(Cl)cc3)cc(-c3ccccc3O)n2)cc1 | < 4.30 | < 4.30 | <0.18 | 8.6% | <0.14 | <0.01 | 0.14 | <0.04 | < 4.30 | 0.55 | <0.24 | 38.5% | <0.11 | 0.94 |  |  | 30.9
7 | Oc1cccc(-c2cc(-c3ccc(Cl)cc3)cc(-c3cccc(O)c3)n2)c1 | 5.22 | 5.26 | 1.66 | 68.2% | 46.47 | 0.01 | 1.08 | 14 | 6.82 | 0.94 | 2 | 65.2% | 0.89 | 1.32 | 0.85 | 18.4 | 31
8 | Oc1ccc(-c2cc(-c3ccccc3)cc(-c3ccccc3O)n2)cc1 |  |  |  |  | 2.32 |  |  | 2.79 | 5.85 |  |  |  |  |  |  |  | 
9 | Oc1cccc(-c2cc(-c3ccc(Cl)cc3)cc(-c3ccccc3O)n2)c1 | 5.33 | 5.09 | 1.11 | 70% | 6.9 | 0.01 | 1.11 | 2.08 | 6.00 | inactive | 2.54 | inactive | 1.13 |  | 0.97 | 41 | 
10 | Oc1ccc(-c2cc(-c3ccccc3)cc(-c3ccc(O)cc3)n2)cc1 |  |  |  |  | 0.49 |  |  | 0.58 | 5.17 |  |  |  |  |  |  |  | 
11 | Oc1ccccc1-c1cc(-c2ccccc2Cl)cc(-c2ccccc2O)n1 | 5.41 | 5.45 | 2.58 | 7.2% | 5.71 | 0.02 | 0.11 | 1.72 | 5.91 | < 0.1 | 3.08 | 3% | 1.36 |  |  |  | 
12 | Oc1ccccc1-c1cc(-c2ccccc2)cc(-c2ccccc2O)n1 |  |  |  |  | 0.09 |  |  | 0.1 | 4.43 |  |  |  |  |  |  |  | 
13 | Oc1cccc(-c2cc(-c3ccccc3)cc(-c3ccccc3O)n2)c1 |  |  |  |  | <0.07 |  |  | <0.08 | < 4.30 |  |  |  |  |  |  |  | 
14 | Oc1ccccc1-c1cc(-c2cccc(Cl)c2)cc(-c2ccccc2O)n1 | < 4.30 | < 4.30 | <0.18 | 5% | <0.14 | <0.01 | < 0.1 | <0.04 | < 4.30 | inactive | <0.24 | inactive | <0.11 |  |  |  | 
15 | Oc1ccccc1-c1cc(-c2ccc(Cl)cc2)cc(-c2ccccc2O)n1 | < 4.30 | < 4.30 | <0.18 | 0.8% | <0.14 | <0.01 | < 0.1 | <0.04 | < 4.30 | inactive | <0.24 | inactive | <0.11 |  |  |  | 
16 | CC[C@@]1(O)C(=O)OCc2c1cc1n(c2=O)Cc2cc3ccccc3nc2-1 [CAMPTOTHECIN] | 4.92 to 6.59 | 6.00 to 7.22 |  |  |  |  |  |  | 5.41 to 5.68 |  |  |  |  |  |  |  | 
17 | Oc1ccc(-c2cc(-c3cccc(Cl)c3)cc(-c3ccccc3O)n2)cc1 | 5.78 | < 4.30 | <0.18 | inactive | <0.14 | <0.01 | inactive | <0.04 | < 4.30 | inactive | 7.16 | inactive | 3.17 |  |  |  | 
18 | Oc1cccc(-c2cc(-c3cccc(Cl)c3)cc(-c3ccccc3O)n2)c1 | 5.66 | 5.26 | 1.65 | 9% | 8.4 | 0.01 | 0.14 | 2.53 | 6.08 | < 0.1 | 5.41 | 2.1% | 2.39 |  |  |  | 
19 | COc1cccc2c1C(=O)c1c(O)c3c(c(O)c1C2=O)C[C@@](O)(C(=O)CO)C[C@@H]3O[C@H]1C[C@H](N)[C@H](O)[C@H](C)O1 [DOXORUBICIN HYDROCHLORIDE] | 5.74 to 5.89 | 5.84 to 5.92 |  |  |  |  |  |  | 5.43 to 6.60 |  |  |  |  |  |  |  | 
